# Legend:
# SK-MEL-5 = test: Cytotoxicity against human SK-MEL-5 cells assessed as cell growth at 10 uM after 48 hrs by SRB assay relative to control; format: functional; conditions: SK-MEL-5, 48 h, read-out: Activity
# How it was run: (§1)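 First-stage NCI DTP one-dose screen against the 60 human tumour cell line panel. Compounds were tested at a single 10 μM level, and results are given as growth percentage.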
# PC-3 = test: Cytotoxicity against human PC3 cells assessed as cell growth at 10 uM after 48 hrs by SRB assay relative to control; format: functional; conditions: PC-3, 48 h, read-out: Activity; how it was run: as §1
# DU-145 [1] = test: Cytotoxicity against human DU145 cells after 72 hrs by MTT assay; format: functional, cell-based; conditions: DU-145, 72 h
# How it was run: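 DU-145 cells grown in RPMI-1640 with 5% heat-inactivated fetal calf serum at 37 °C, 5% CO2. About 2×10^3 cells per well were seeded and incubated for 24 h. Compounds were dissolved in DMSO freshly and diluted into medium (vehicle 0.1% DMSO), then cells were exposed for 72 h. MTT was added for 3 h at 37 °C and absorbance read at 570 nm.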
# K562 = test: Cytotoxicity against human K562 cells assessed as cell growth at 10 uM after 48 hrs by SRB assay relative to control; format: functional; conditions: K562, 48 h, read-out: Activity
# How it was run: (§2)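 First-stage NCI-60 screen by the NCI Developmental Therapeutics Program. Each compound was tested once at a single concentration of 10 μM against the 60-cell-line panel. Growth percentage was reported for each cell line.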
# CAKI-1 = test: Cytotoxicity against human Caki1 cells assessed as cell growth at 10 uM after 48 hrs by SRB assay relative to control; format: functional; conditions: CAKI-1, 48 h, read-out: Activity; how it was run: as §2
# SF-268 = test: Cytotoxicity against human SF268 cells assessed as cell growth at 10 uM after 48 hrs by SRB assay relative to control; format: functional; conditions: SF-268, 48 h, read-out: Activity; how it was run: as §1
# RXF 393 = test: Cytotoxicity against human RXF393 cells assessed as cell growth at 10 uM after 48 hrs by SRB assay relative to control; format: functional; conditions: RXF 393, 48 h, read-out: Activity; how it was run: as §1
# HCC 2998 = test: Cytotoxicity against human HCC2998 cells assessed as cell growth at 10 uM after 48 hrs by SRB assay relative to control; format: functional; conditions: HCC 2998, 48 h, read-out: Activity; how it was run: as §2
# T47D = test: Cytotoxicity against human T47D cells assessed as cell growth at 10 uM after 48 hrs by SRB assay relative to control; format: functional; conditions: read-out: Activity
# How it was run: (§3)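 NCI-60 one-dose screen run by NCI DTP: each cell line exposed to a single 10 µM dose, and percentage growth recorded against untreated growth.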
# MDA-MB-435 = test: Cytotoxicity against human MDA-MB-435 cells assessed as cell growth at 10 uM after 48 hrs by SRB assay relative to control; format: functional; conditions: MDA-MB-435, 48 h, read-out: Activity; how it was run: as §1
# RPMI-8226 = test: Cytotoxicity against human RPMI8226 cells assessed as cell growth at 10 uM after 48 hrs by SRB assay relative to control; format: functional; conditions: RPMI-8226, 48 h, read-out: Activity; how it was run: as §1
# M14 = test: Cytotoxicity against human M14 cells assessed as cell growth at 10 uM after 48 hrs by SRB assay relative to control; format: functional; conditions: M14, 48 h, read-out: Activity; how it was run: as §2
# MDA-MB-468 = test: Cytotoxicity against human MDA-MB-468 cells assessed as cell growth at 10 uM after 48 hrs by SRB assay relative to control; format: functional; conditions: MDA-MB-468, 48 h, read-out: Activity; how it was run: as §1
# OVCAR-3 = test: Cytotoxicity against human OVCAR3 cells assessed as cell growth at 10 uM after 48 hrs by SRB assay relative to control; format: functional; conditions: OVCAR-3, 48 h, read-out: Activity; how it was run: as §1
# MOLT-4 = test: Cytotoxicity against human MOLT4 cells assessed as cell growth at 10 uM after 48 hrs by SRB assay relative to control; format: functional; conditions: MOLT-4, 48 h, read-out: Activity; how it was run: as §1
# HOP-92 = test: Cytotoxicity against human HOP92 cells assessed as cell growth at 10 uM after 48 hrs by SRB assay relative to control; format: functional; conditions: HOP-92, 48 h, read-out: Activity; how it was run: as §2
# U-251 = test: Cytotoxicity against human U251 cells assessed as cell growth at 10 uM after 48 hrs by SRB assay relative to control; format: functional; conditions: U-251, 48 h, read-out: Activity; how it was run: as §3
# A498 = test: Cytotoxicity against human A498 cells assessed as cell growth at 10 uM after 48 hrs by SRB assay relative to control; format: functional; conditions: A498, 48 h, read-out: Activity; how it was run: as §2
# DU-145 [2] = test: Cytotoxicity against human DU145 cells assessed as cell growth at 10 uM after 48 hrs by SRB assay relative to control; format: functional; conditions: DU-145, 48 h, read-out: Activity; how it was run: as §2
# BT-549 = test: Cytotoxicity against human BT549 cells assessed as cell growth at 10 uM after 48 hrs by SRB assay relative to control; format: functional; conditions: BT-549, 48 h, read-out: Activity; how it was run: as §2
# SNB-75 = test: Cytotoxicity against human SNB75 cells assessed as cell growth at 10 uM after 48 hrs by SRB assay relative to control; format: functional; conditions: SNB-75, 48 h, read-out: Activity; how it was run: as §3
# ACHN = test: Cytotoxicity against human ACHN cells assessed as cell growth at 10 uM after 48 hrs by SRB assay relative to control; format: functional; conditions: read-out: Activity; how it was run: as §2
# [3] = Cytotoxicity against human EKVX cells assessed as cell growth at 10 uM after 48 hrs by SRB assay relative to control; format: functional; conditions: read-out: Activity; how it was run: as §2
# NCI-H522 = test: Cytotoxicity against human NCI-H522 cells assessed as cell growth at 10 uM after 48 hrs by SRB assay relative to control; format: functional; conditions: NCI-H522, 48 h, read-out: Activity; how it was run: as §1
# HT-29 = test: Cytotoxicity against human HT-29 cells assessed as cell growth at 10 uM after 48 hrs by SRB assay relative to control; format: functional; conditions: HT-29, 48 h, read-out: Activity; how it was run: as §2
# LOX IMVI = test: Cytotoxicity against human LOXIMVI cells assessed as cell growth at 10 uM after 48 hrs by SRB assay relative to control; format: functional; conditions: read-out: Activity; how it was run: as §2
# [4] = Cytotoxicity against human Hs578T cells assessed as cell growth at 10 uM after 48 hrs by SRB assay relative to control; format: functional; conditions: Hs-578T, read-out: Activity; how it was run: as §2
# IGROV-1 = test: Cytotoxicity against human IGROV1 cells assessed as cell growth at 10 uM after 48 hrs by SRB assay relative to control; format: functional; conditions: IGROV-1, 48 h, read-out: Activity; how it was run: as §2
SMILES,growth at 10 µM (SK-MEL-5) [%],growth at 10 µM (PC-3) [%],IC50 (DU-145 [1]) [µM],growth at 10 µM (K562) [%],growth at 10 µM (CAKI-1) [%],growth at 10 µM (SF-268) [%],growth at 10 µM (RXF 393) [%],growth at 10 µM (HCC 2998) [%],growth at 10 µM (T47D) [%],growth at 10 µM (MDA-MB-435) [%],growth at 10 µM (RPMI-8226) [%],growth at 10 µM (M14) [%],growth at 10 µM (MDA-MB-468) [%],growth at 10 µM (OVCAR-3) [%],growth at 10 µM (MOLT-4) [%],growth at 10 µM (HOP-92) [%],growth at 10 µM (U-251) [%],growth at 10 µM (A498) [%],growth at 10 µM (DU-145 [2]) [%],growth at 10 µM (BT-549) [%],other results
CSc1ccc(Sc2cc3c(c4nsnc24)C(=O)c2ccccc2C3=O)cc1,101,78.4,> 15,67.5,99.4,89.7,107,111,86.6,118,88.6,108,82.2,103,59.9,4.31,104,56,101,108,growth at 10 µM (SNB-75): 75.1%; growth at 10 µM (ACHN): 104%; growth at 10 µM [3]: 114%; growth at 10 µM (NCI-H522): 95.4%; growth at 10 µM (HT-29): 102%; growth at 10 µM (LOX IMVI): 69%; growth at 10 µM [4]: 96.5%; growth at 10 µM (IGROV-1): 95.7%
O=C1c2ccccc2C(=O)c2c1cc(Sc1cc(Cl)ccc1Cl)c1nsnc21,109,80.6,> 15,47.8,108,83,91.5,109,63.4,106,77.2,99,90.7,99.4,1.27,65.1,63.6,87.7,102,79.7,growth at 10 µM (SNB-75): 47%; growth at 10 µM (ACHN): 88.5%; growth at 10 µM [3]: 109%; growth at 10 µM (NCI-H522): 91.3%; growth at 10 µM (HT-29): 106%; growth at 10 µM (LOX IMVI): 73%; growth at 10 µM [4]: 72.5%; growth at 10 µM (IGROV-1): 78.1%
Cc1cc(C)cc(Sc2cc3c(c4nsnc24)C(=O)c2ccccc2C3=O)c1,107,81.3,> 15,75.6,91,108,112,109,81.1,105,89.1,100,116,118,71.4,93.5,108,93.6,122,95.1,growth at 10 µM (SNB-75): 80.6%; growth at 10 µM (ACHN): 98%; growth at 10 µM [3]: 100%; growth at 10 µM (NCI-H522): 106%; growth at 10 µM (HT-29): 105%; growth at 10 µM (LOX IMVI): 90.2%; growth at 10 µM [4]: 105%; growth at 10 µM (IGROV-1): 96.7%
COc1ccc(Sc2cc3c(c4nsnc24)C(=O)c2ccccc2C3=O)cc1,106,82.8,8.26,92,108,94.8,109,107,89.7,119,101,92.9,113,110,82.9,91.4,103,84.8,112,92.9,growth at 10 µM (SNB-75): 79%; growth at 10 µM (ACHN): 102%; growth at 10 µM [3]: 149%; growth at 10 µM (NCI-H522): 95.7%; growth at 10 µM (HT-29): 101%; growth at 10 µM (LOX IMVI): 90.2%; growth at 10 µM [4]: 96.7%; growth at 10 µM (IGROV-1): 103%
Cc1ccccc1Sc1cc2c(c3nsnc13)C(=O)c1ccccc1C2=O,87.5,73.3,> 15,32.3,81.5,74.7,95.9,124,51.9,80.6,48.6,94.2,53.7,5.3,67.3,89.9,62.4,85.5,102,95.3,growth at 10 µM (SNB-75): 76.3%; growth at 10 µM (ACHN): 89.8%; growth at 10 µM [3]: 105%; growth at 10 µM (NCI-H522): 74.8%; growth at 10 µM (HT-29): 104%; growth at 10 µM (LOX IMVI): 30%; growth at 10 µM [4]: 83.7%; growth at 10 µM (IGROV-1): 80.1%

# Source: ChEMBL document CHEMBL3621107, “Ring fusion strategy for synthesis and lead optimization of sulfur-substituted anthra[1,2-c][1,2,5]thiadiazole-6,11-dione derivatives as promising scaffold of antitumor agents” (Eur J Med Chem, 2015)
